According to ChEMBL document CHEMBL1126766 (J Med Chem, 1993):

Assays:
Format in all cases: functional
Vanilloid receptor [1] = molecular target: T1, Vanilloid receptor (Rattus norvegicus, UniProt Q9ERZ8+Q9WUD2+O35433); assay: In vitro effective concentration for Ca++ uptake into dorsal root ganglia neurones in culture
How it was run: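 Uptake of 45Ca2+ tracer into cultured dorsal root ganglion neurones, evoked by the applied agonist analogues. Potency is expressed as EC50 in μM, reported ± an error term. Full assay details are held in an earlier paper of the series.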

Vanilloid receptor [2] = molecular target: T1, Vanilloid receptor; assay: In vitro effective concentration for [Ca2+] uptake into dorsal root ganglia neurones in culture
Mus musculus = species on record: Mus musculus; assay: Effective analgesic dose in mouse tail-flick latency assay
Cavia porcellus = species on record: Cavia porcellus; assay: Effective concentration for guinea pig ileum contraction in an in vitro assay

| Structure (SMILES) | EC50 (Vanilloid receptor [1]) | EC50 (Vanilloid receptor [2]) | further results |
| --- | --- | --- | --- |
| COCCOCCOCC(=O)NCCCCCCCCCCC(=O)NCc1ccc(O)c(OC)c1 | > 100 µM | – | – |
| CCCCCCCC/C=C/CCCCCCC/N=C(\S)NCc1ccc(O)c(OC)c1 | > 100 µM | – | – |
| CCCCCCCCCCCCCCCCCC(=O)NCc1ccc(O)c(OC)c1 | > 100 µM | – | – |
| CCCCCCCCC/N=C(\S)NCc1ccc(O)c(OC)c1 | 0.1 µM | – | – |
| CCCCCCCCCC/N=C(\S)NCc1ccc(O)c(OC)c1 | 0.11 µM | – | – |
| COc1cc(CNC(=O)C#Cc2ccc(Cl)cc2)ccc1O | – | 4.1 µM | – |
| COc1cc(CNC(=O)/C=C/c2ccc(C#N)cc2)ccc1O | – | 26.5 µM | – |
| CCCCCC/N=C(\S)NCc1ccc(O)c(OC)c1 | – | 0.18 µM | ED50 (Mus musculus): 12.5 µmol/kg; EC50 (Cavia porcellus): 0.18 µM |
| COc1cc(C/N=C(\S)NC2[C@H]3C[C@@H]4C[C@@H](C[C@H]2C4)C3)ccc1O (stereo partly drawn) | – | 1.08 µM | – |
| COc1cc(CNC(=O)Cc2ccc(Cl)cc2)ccc1O | – | 7.77 µM | – |
| COc1cc(C/N=C(\S)NC(c2ccccc2)(c2ccccc2)c2ccccc2)ccc1O | > 100 µM | – | – |
| CCCC/N=C(\S)NCc1ccc(O)c(OC)c1 | – | 9.48 µM | ED50 (Mus musculus): > 50 µmol/kg; EC50 (Cavia porcellus): 3.4 µM |
| COc1cc(CNC(=O)CCCC/C=C/C(C)C)ccc1O [CAPSAICIN] | – | – | ED50 (Mus musculus): 15 µmol/kg |
| COc1cc(CC(=O)NCCc2ccc(Cl)cc2)ccc1O | – | 0.66 µM | – |
| COc1cc(CNC(=O)CCc2ccc(N=[N+]=[N-])cc2)ccc1O | 4.2 µM | – | – |
| CCCCC/N=C(\S)NCc1ccc(O)c(OC)c1 | – | 1.96 µM | ED50 (Mus musculus): > 50 µmol/kg; EC50 (Cavia porcellus): 1.8 µM |
| COc1cc(CNC(=O)/C=C/c2ccccc2)ccc1O | – | 11.8 µM | – |
| CCCCCCCC/N=C(\S)NCc1ccc(O)c(OC)c1 | – | – | EC50 (Vanilloid receptor [1]; read-out: EC50): 0.06 µM; ED50 (Mus musculus): 3.2 µmol/kg; EC50 (Cavia porcellus): 0.06 µM |
| COc1cc(CNC(=O)CCc2ccc([N+](=O)[O-])cc2)ccc1O | – | 21 µM | – |
| CCCCCCCC/C=C\CCCCCCCC(=O)NCc1ccc(O)c(OC)c1 [OLVANIL] | 0.17 µM | – | – |
| COc1cc(CNC(=O)/C=C/c2ccc(I)cc2)ccc1O | – | 0.35 µM | – |
| COc1cc(CNC(=O)/C=C/c2ccc(N(C)C)cc2)ccc1O | – | 4.39 µM | – |
| COc1cc(CNC(=O)CCc2ccc(Cl)cc2)ccc1O | – | 3.09 µM | – |
| COc1cc(C/N=C(/N)S)ccc1O | – | > 100 µM | – |

| Structure (SMILES) | EC50 (Vanilloid receptor [1]) | EC50 (Vanilloid receptor [2]) | further results |
| --- | --- | --- | --- |
| COc1cc(CNC(=O)CCCCCCCCCCC(=O)O)ccc1O | > 100 µM | – | – |
| CCCCCCCCCCCC/N=C(\S)NCc1ccc(O)c(OC)c1 | 0.16 µM | – | – |
| CCCCCCCCC(=O)NCc1ccc(O)c(OC)c1 [NONIVAMIDE] | – | – | EC50 (Vanilloid receptor [1]; read-out: EC50): 0.55 µM |
| COc1cc(CNC(=O)/C=C/c2ccc(Cl)cc2Cl)ccc1O | – | 0.62 µM | – |
| COc1cc(CNC(=O)CCCCCN)ccc1O.O=C(O)C(F)(F)F | – | > 100 µM | – |
| COc1cc(CNC(=O)/C=C/c2ccc(-c3ccccc3)cc2)ccc1O | – | 0.24 µM | – |
| COc1cc(CNC(=O)/C=C/c2ccc(Cl)cc2)ccc1O | – | 1.24 µM | – |
| COc1cc(C/N=C(\S)NC(c2ccccc2)c2ccccc2)ccc1O | – | 0.27 µM | – |
| CCCCCCCCCCCCCCCC/N=C(\S)NCc1ccc(O)c(OC)c1 | > 100 µM | – | – |
| COc1cc(CNC(=O)CBr)ccc1O | > 100 µM | – | – |
| COc1cc(CNC(=O)/C=C\c2ccc(Cl)cc2)ccc1O | – | 50.1 µM | – |
| COCCOCCOCC(=O)NCc1ccc(O)c(OC)c1 | – | > 100 µM | – |
| CCCCCCC/N=C(\S)NCc1ccc(O)c(OC)c1 | 0.29 µM | – | ED50 (Mus musculus): 15 µmol/kg; EC50 (Cavia porcellus): 0.1 µM |
| COc1cc(CNC(=O)CCc2ccccc2)ccc1O | – | 45.26 µM | – |
| COc1cc(CNC(=O)/C=C/c2ccc([N+](=O)[O-])cc2)ccc1O | 4.58 µM | – | – |
| COc1cc(CNC(=O)CCc2ccc(O)cc2)ccc1O | – | > 100 µM | – |
| COc1cc(CNC(=O)CCl)ccc1O | > 100 µM | – | – |
| CCCCCCCCCCCCCCCCCC/N=C(\S)NCc1ccc(O)c(OC)c1 | 8.1 µM | – | – |
| COc1cc(CNC(=O)/C=C/c2cccc(Cl)c2)ccc1O | – | 2.58 µM | – |
| COc1cc(CNC(=O)CCCCCNC(=O)OC(C)(C)C)ccc1O | – | 79.8 µM | – |
| CCCCCCCC/C=C/CCCCCCCC(=O)NCc1ccc(O)c(OC)c1 | 0.36 µM | – | – |
| COc1cc(CNC(=O)CCCCCCC(C)C)ccc1O [DIHYDROCAPSAICIN] | – | 0.19 µM | – |
| COc1cc(CNC(=O)/C=C/c2ccc(NC=O)cc2)ccc1O | – | 1000 µM | – |
| COCCOCC(=O)NCc1ccc(O)c(OC)c1 | – | > 100 µM | – |
